From ChEMBL document CHEMBL2401735, “Synthesis and cytotoxicity of novel (thiazol-2-yl)hydrazine derivatives as promising anti-Candida agents” (Eur J Med Chem, 2013) come the findings set out here.

SMILES strings stand for the structures. Values after ≈ are worked out from the molar mass of the structure shown.

The test system of data set [1] is HEp-2. Description: Cytotoxicity against human Hep2 cells assessed as appearance of autophagic vacuoles near to mitochondrial proximity in cytoplasm at 5 to 100 ug/ml after 24 hrs by transmission electron microscopic analysis. Conditions: hep-2, 24 h. Format: cell-based. The procedure, abridged:
(§1)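 Hep2 cells treated and then examined by transmission electron microscopy, with unexposed cells as controls. Samples stained with 0.1% tannic acid for 30 min and uranyl acetate (5 mg/mL) for 1 h at 25 °C, dehydrated in graded acetone, embedded in Epon-812. Ultrathin sections counterstained with uranyl acetate and lead citrate before viewing.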

Data set [2] in a line: Cytotoxicity against human Hep2 cells assessed as reduction of cell viability after 24 hrs by trypan blue exclusion assay. Format: cell-based. The conditions noted are these: HEp-2 cells. The procedure, abridged: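 Hep2 cells in DMEM with 10% FBS, penicillin-streptomycin, 5% CO₂, 37 °C. Cells at 1 × 10⁵/mL exposed 24 h to seven concentrations (0.005-100 µg/mL), DMSO ≤0.5% final; controls were medium alone, DMSO, and 1 mM sodium nitroprusside. Cells scraped, allowed 30 min recovery, mixed 1:1 with 0.4% trypan blue, counted by hemocytometer by two operators.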

Data set [3] can be described thus: Cytotoxicity against human Hep2 cells assessed as cell survival fraction at 0.005 ug/ml after 24 hrs by trypan blue exclusion assay (reference value: 97 to 98%). Format: cell-based. The conditions noted are these: HEp-2 cells, read-out: Survival.
A short description of data set [4]: Cytotoxicity against human Hep2 cells assessed as cell survival fraction at 0.05 ug/ml after 24 hrs by trypan blue exclusion assay (reference value: 97 to 98%). Format: cell-based. Conditions: HEp-2 cells, read-out: Survival.
Data set [5] can be described thus: Cytotoxicity against human Hep2 cells assessed as cell survival fraction at 0.5 ug/ml after 24 hrs by trypan blue exclusion assay (reference value: 97 to 98%). Format: cell-based. Conditions: HEp-2 cells, read-out: Survival.
Data set [6] is described as follows: Cytotoxicity against human Hep2 cells assessed as cell survival fraction at 5 ug/ml after 24 hrs by trypan blue exclusion assay (reference value: 97 to 98%). Format: cell-based. The conditions noted are these: HEp-2 cells, read-out: Survival.
A short description of data set [7]: Cytotoxicity against human Hep2 cells assessed as cell survival fraction at 10 ug/ml after 24 hrs by trypan blue exclusion assay (reference value: 97 to 98%). Format: cell-based. The conditions noted are these: HEp-2 cells, read-out: Survival.
A short description of data set [8]: Cytotoxicity against human Hep2 cells assessed as cell survival fraction at 50 ug/ml after 24 hrs by trypan blue exclusion assay (reference value: 97 to 98%). Format: cell-based. Conditions: HEp-2 cells, read-out: Survival.
Data set [9] is described as follows: Cytotoxicity against human Hep2 cells assessed as cell survival fraction at 100 ug/ml after 24 hrs by trypan blue exclusion assay (reference value: 97 to 98%). Conditions: HEp-2 cells, read-out: Survival. Format: cell-based.
In data set [10] the test system is [Candida] sake. Nature of the data set: Anticandida activity against Candida sake clinical isolate assessed as growth inhibition after 24 hrs by broth microdilution method. Format: functional. The conditions noted are these: Fermentozyma sake. The procedure, abridged:
(§2)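 Clinical Candida isolates subcultured for purity and optimal growth before testing; compounds dissolved in DMSO. Broth microdilution per NCCLS in Sabouraud dextrose broth, serial dilutions, inoculum about 10³/mL, with growth control and medium-only control; 24 h incubation at 37 °C. MIC is the lowest concentration giving complete visible inhibition.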

The subject of data set [11] is Candida parapsilosis. Nature of the data set: Anticandida activity against Candida parapsilosis clinical isolate assessed as growth inhibition after 24 hrs by broth microdilution method. Format: functional. The conditions noted are these: Lodderomyces parapsilosis. The procedure, abridged: as §2
(In general: In broth dilution the organism is exposed to a series of concentrations in liquid medium.)

The test system of data set [12] is Pichia kudriavzevii. Nature of the data set: Anticandida activity against Candida krusei clinical isolate assessed as growth inhibition after 24 hrs by broth microdilution method. Format: functional. The procedure, abridged:
as §2

In data set [13] the test system is Candida tropicalis. Nature of the data set: Anticandida activity against Candida tropicalis clinical isolate assessed as growth inhibition after 24 hrs by broth microdilution method. Format: functional. The procedure, abridged: as §2
Data set [14] deals with Nakaseomyces glabratus. Description: Anticandida activity against Candida glabrata clinical isolate assessed as growth inhibition after 24 hrs by broth microdilution method. Format: functional. The procedure, abridged: as §2
Data set [15] relates to Candida albicans. Description: Anticandida activity against Candida albicans clinical isolate assessed as growth inhibition after 24 hrs by broth microdilution method. Format: functional. The procedure, abridged: as §2
For data set [16], the system named is Klebsiella oxytoca. Nature of the data set: Antibacterial activity against Klebsiella oxytoca assessed as growth inhibition after 18 to 22 hrs by broth microdilution method. Format: functional. The procedure, abridged:
(§3)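 Bacterial isolates subcultured for purity, identified conventionally. Broth microdilution per NCCLS in Mueller-Hinton II broth; plates with growth control (no compound) and medium-only control, incubated 18-22 h at 35 °C. MIC taken as lowest concentration giving complete growth inhibition by unaided eye.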

In data set [17] the test system is Proteus mirabilis. Description: Antibacterial activity against Proteus mirabilis assessed as growth inhibition after 18 to 22 hrs by broth microdilution method. Format: functional. The procedure, abridged:
as §3

In data set [18] the test system is Enterobacter sp. Nature of the data set: Antibacterial activity against Enterobacter spp. assessed as growth inhibition after 18 to 22 hrs by broth microdilution method. Format: functional. The procedure, abridged: as §3
The subject of data set [19] is Escherichia coli. Description: Antibacterial activity against Escherichia coli assessed as growth inhibition after 18 to 22 hrs by broth microdilution method. Format: functional. The procedure, abridged: as §3
Data set [20] relates to Enterococcus faecalis. Description: Antibacterial activity against […] assessed as growth inhibition after 18 to 22 hrs by broth microdilution method. Format: functional. The procedure, abridged: as §3
Data set [21] concerns Staphylococcus warneri. Nature of the data set: Antibacterial activity against Staphylococcus warneri assessed as growth inhibition after 18 to 22 hrs by broth microdilution method. Format: functional. The procedure, abridged:
as §3

In data set [22] the test system is Staphylococcus aureus. Description: Antibacterial activity against Staphylococcus aureus assessed as growth inhibition after 18 to 22 hrs by broth microdilution method. Format: functional. The procedure, abridged:
as §3

The subject of data set [23] is Streptococcus alpha-hemolyticus. Description: Antibacterial activity against Streptococcus alpha-hemolyticus assessed as growth inhibition after 18 to 22 hrs by broth microdilution method.
In data set [24] the test system is HEp-2. Description: Cytotoxicity against human Hep2 cells assessed as dilatation of endoplasmic reticulum at 100 ug/ml after 24 hrs by transmission electron microscopic analysis. Conditions: hep-2, 24 h. Format: cell-based. The procedure, abridged: as §1
In data set [25] the test system is HEp-2. Nature of the data set: Cytotoxicity against human Hep2 cells assessed as mitochondrial swelling at 5 ug/ml after 24 hrs by transmission electron microscopic analysis. Format: cell-based. The conditions noted are these: hep-2, 24 h. The procedure, abridged:
as §1

Data set [26] deals with HEp-2. Nature of the data set: Cytotoxicity against human Hep2 cells assessed as loss of cristae at 5 ug/ml after 24 hrs by transmission electron microscopic analysis. Format: cell-based. Conditions: hep-2, 24 h. The procedure, abridged: as §1
Data set [27] concerns HEp-2. Nature of the data set: Cytotoxicity against human Hep2 cells assessed as cell survival at 100 ug/ml after 24 hrs by transmission electron microscopic analysis. Format: cell-based. Conditions: hep-2, 24 h. The procedure, abridged:
as §1

The subject of data set [28] is HEp-2. Nature of the data set: Cytotoxicity against human Hep2 cells assessed as induction of vacuolization in proximity of mitochondria at 5 ug/ml after 24 hrs by transmission electron microscopic analysis. Format: cell-based. Conditions: hep-2, 24 h. The procedure, abridged: as §1
Data set [29] concerns HEp-2. Description: Cytotoxicity against human Hep2 cells assessed as appearance of finely granular cytoplasm at 5 ug/ml after 24 hrs by transmission electron microscopic analysis. Format: cell-based. The conditions noted are these: hep-2, 24 h. The procedure, abridged:
as §1

Take `CCC/C(C)=N/Nc1nc(-c2ccc(C)cc2)cs1`: in data set [1], the Activity result was “Toxic”. For the same compound, the half-maximal cytotoxic concentration (CC50) (usually the concentration giving 50% cytotoxicity) at 24 h in data set [2] is at least 100 µg/mL. For the same compound, the viability at 24 h, 0.005 ug/ml in data set [3] was 97%. Also, the viability at 24 h, 0.05 ug/ml in data set [4] turned out to be 94%. The viability at 24 h, 0.5 ug/ml in [5] stood at 91%. In [6], the viability at 24 h, 5 ug/ml is 93%. The viability at 24 h, 10 ug/ml in data set [7] is 83.2%. Besides, the viability at 24 h, 50 ug/ml in data set [8] worked out at 72.8%. Further, the viability at 24 h, 100 ug/ml in data set [9] was 62%. In addition, the MIC – broadly, the smallest concentration in the dilution series that meets the test's criterion for growth inhibition – in data set [10] worked out at 2 µg/mL (≈ 7.32 µM); in data set [11], 2 µg/mL (≈ 7.32 µM); in data set [12], 2 µg/mL (≈ 7.32 µM); in data set [13], 2 µg/mL (≈ 7.32 µM); in data set [14] it was 0.5 µg/mL (≈ 1.83 µM); in data set [15], 0.5 µg/mL (≈ 1.83 µM). Also, the MIC in data set [16], in data set [17], in [18], in data set [19], in data set [20] and in [21] was over 256 µg/mL throughout. For the same compound, the minimum inhibitory concentration (MIC) in [22] and in [23] was over 256 µg/mL throughout.

As to `CCC(CC)=NNc1nc(-c2ccc(C)cc2)cs1`, the CC50 at 24 h in [2] was at least 100 µg/mL. In addition, the viability at 24 h, 0.005 ug/ml in data set [3] amounted to 94.6%. The viability at 24 h, 0.05 ug/ml in [4] was found to be 92.2%. Moreover, the viability at 24 h, 0.5 ug/ml in data set [5] is 86%. For the same compound, in data set [6], the viability at 24 h, 5 ug/ml is 84%. Besides, in data set [7], the viability at 24 h, 10 ug/ml was 72.4%. Moreover, the viability at 24 h, 50 ug/ml in [8] was 67%. In addition, in data set [9], the viability at 24 h, 100 ug/ml amounted to 77%. Also, the minimum inhibitory concentration (MIC) in data set [10] was 2 µg/mL (≈ 7.32 µM); in data set [11] it was 2 µg/mL (≈ 7.32 µM); in data set [12], 2 µg/mL (≈ 7.32 µM); in [13] it was 2 µg/mL (≈ 7.32 µM); in data set [14] it was 0.25 µg/mL (≈ 0.914 µM); in [15], 0.5 µg/mL (≈ 1.83 µM). Also, the MIC in data set [16], in data set [17], in data set [18], in data set [19], in [20] and in [21] was over 256 µg/mL each time. For the same compound, the minimal inhibitory concentration (MIC) in [22] and in data set [23] was over 256 µg/mL in each case.

On to `CC/C(C)=N/Nc1nc(-c2ccc(OC)cc2)cs1`, for which the Activity result in data set [24], in data set [25] and in data set [26] was “Toxic” in each case. Further, the CC50 at 24 h in data set [2] was found to be 25 µg/mL (≈ 90.8 µM). In data set [3], the viability at 24 h, 0.005 ug/ml came out at 78%. In addition, the viability at 24 h, 0.05 ug/ml in data set [4] was found to be 71%. Moreover, the viability at 24 h, 0.5 ug/ml in [5] was 64%. The viability at 24 h, 5 ug/ml in data set [6] amounted to 69%. For the same compound, the viability at 24 h, 10 ug/ml in [7] was 64%. Also, the viability at 24 h, 50 ug/ml in [8] turned out to be 0%. In addition, the viability at 24 h, 100 ug/ml in data set [9] came out at 0%. The MIC is 2 µg/mL (≈ 7.26 µM) in data set [10]; 2 µg/mL (≈ 7.26 µM) in data set [11]; 2 µg/mL (≈ 7.26 µM) in data set [12]; 2 µg/mL (≈ 7.26 µM) in [13]; 2 µg/mL (≈ 7.26 µM) in [14]; 0.25 µg/mL (≈ 0.908 µM) in [15]. For the same compound, the MIC in data set [16], in data set [17], in [18], in data set [19], in data set [20] and in [21] was over 256 µg/mL in each case. Further, the MIC in data set [22] and in [23] was over 256 µg/mL each time.

On to `Clc1ccccc1C(c1ccccc1)(c1ccccc1)n1ccnc1` [CLOTRIMAZOLE], for which the Activity result in data set [27], in [28] and in [29] was “Toxic” throughout. The CC50 at 24 h in [2] is 38 µg/mL (≈ 110 µM). In addition, in [3], the viability at 24 h, 0.005 ug/ml turned out to be 94.4%. Also, the viability at 24 h, 0.05 ug/ml in data set [4] amounted to 93%. Besides, the viability at 24 h, 0.5 ug/ml in data set [5] is 93.4%. Also, the viability at 24 h, 5 ug/ml in [6] stood at 92.5%. The viability at 24 h, 50 ug/ml in [8] amounted to 0%. The viability at 24 h, 100 ug/ml in data set [9] was 0%. The MIC in data set [10] came out at 4 µg/mL (≈ 11.6 µM); in data set [13], 2 µg/mL (≈ 5.8 µM); in [14], 2 µg/mL (≈ 5.8 µM).
